Assay results taken from ChEMBL document CHEMBL4480426, “Novel multi-target directed ligands based on annelated xanthine scaffold with aromatic substituents acting on adenosine receptor and monoamine oxidase B. Synthesis, in vitro and in silico studies” (Bioorg Med Chem, 2019).

Assays:
[1] = molecular target: T1, Amine oxidase [flavin-containing] A (Homo sapiens, UniProt P21397); test: Inhibition of recombinant human MAOA expressed in baculovirus infected BTI insect cells at 1 to 100 uM using p-tyramine as substrate preincubated for 30 mins followed by substrate addition and measured over 45 mins by horseradish peroxidase-Amplex Red-coupled fluorometric assay relative to control; details: 0.75 h
T1 sequence (P21397 whole entry): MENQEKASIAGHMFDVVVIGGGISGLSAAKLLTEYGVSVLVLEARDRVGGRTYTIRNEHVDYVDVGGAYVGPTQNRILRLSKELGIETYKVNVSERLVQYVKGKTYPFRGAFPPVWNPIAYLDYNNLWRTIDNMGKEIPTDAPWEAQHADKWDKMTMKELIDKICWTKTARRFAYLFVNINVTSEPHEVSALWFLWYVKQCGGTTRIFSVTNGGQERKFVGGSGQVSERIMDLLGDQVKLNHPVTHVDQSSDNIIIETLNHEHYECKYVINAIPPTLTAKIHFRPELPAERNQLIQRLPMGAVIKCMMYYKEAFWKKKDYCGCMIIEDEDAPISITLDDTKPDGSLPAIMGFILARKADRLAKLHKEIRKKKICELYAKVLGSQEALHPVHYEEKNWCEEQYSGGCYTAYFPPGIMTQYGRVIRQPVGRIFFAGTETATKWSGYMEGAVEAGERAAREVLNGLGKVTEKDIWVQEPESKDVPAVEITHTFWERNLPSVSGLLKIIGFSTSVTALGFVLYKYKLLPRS
Outline: (§1)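 Human recombinant MAO-A or MAO-B enzyme. Activity detected fluorometrically with the Amplex Red monoamine oxidase assay.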

[2] = molecular target: T1, Amine oxidase [flavin-containing] A; test: Inhibition of recombinant human MAOA expressed in baculovirus infected BTI insect cells using p-tyramine as substrate preincubated for 30 mins followed by substrate addition and measured over 45 mins by horseradish peroxidase-Amplex Red-coupled fluorometric assay; outline: as §1
[3] = molecular target: T2, Adenosine receptor A1 (Homo sapiens) (UniProt P30542); test: Displacement of [3H]CCPA from recombinant human adenosine A1 receptor expressed in CHO cells at 1 uM relative to control; format: cell-based
T2 sequence (whole entry): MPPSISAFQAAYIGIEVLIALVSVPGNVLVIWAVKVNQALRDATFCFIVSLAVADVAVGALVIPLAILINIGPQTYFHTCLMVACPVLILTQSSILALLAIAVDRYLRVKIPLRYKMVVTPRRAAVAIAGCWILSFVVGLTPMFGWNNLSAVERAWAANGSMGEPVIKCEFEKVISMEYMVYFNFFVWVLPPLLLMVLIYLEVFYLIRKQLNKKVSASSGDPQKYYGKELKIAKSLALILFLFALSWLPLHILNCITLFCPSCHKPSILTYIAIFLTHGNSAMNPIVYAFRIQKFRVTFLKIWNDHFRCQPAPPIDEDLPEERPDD
Outline: (§2)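 Purchased membranes of CHO cells expressing human A1 ([3H]CCPA) or human A3 ([3H]PSB-11). A single high compound concentration is screened first; for potent compounds, full inhibition curves spanning 3 orders of magnitude. At least three independent experiments.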

[4] = molecular target: Adenosine receptor A2a (Homo sapiens, UniProt P29274); test: Displacement of [3H]MSX2 from recombinant human adenosine A2a receptor expressed in HEK293 cells; format: cell-based
Sequence of Adenosine receptor A2a (P29274 whole entry): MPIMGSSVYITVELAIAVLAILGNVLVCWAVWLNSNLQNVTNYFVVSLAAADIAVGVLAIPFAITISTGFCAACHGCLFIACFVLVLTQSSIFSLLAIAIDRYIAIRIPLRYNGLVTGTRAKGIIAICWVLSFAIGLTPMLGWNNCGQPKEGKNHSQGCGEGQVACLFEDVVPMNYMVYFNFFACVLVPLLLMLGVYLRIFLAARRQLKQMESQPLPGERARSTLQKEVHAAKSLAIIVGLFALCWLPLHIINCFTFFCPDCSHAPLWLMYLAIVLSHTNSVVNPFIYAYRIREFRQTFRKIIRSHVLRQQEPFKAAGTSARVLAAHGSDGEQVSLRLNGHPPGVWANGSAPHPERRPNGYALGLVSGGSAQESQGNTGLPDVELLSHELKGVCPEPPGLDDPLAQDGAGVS

[5] = molecular target: T3, Adenosine receptor A3 (Homo sapiens) (UniProt P0DMS8); test: Displacement of [3H]PSB11 from recombinant human adenosine A3 receptor expressed in CHO cells at 1 uM relative to control; format: cell-based; outline: as §2
T3 sequence (whole entry): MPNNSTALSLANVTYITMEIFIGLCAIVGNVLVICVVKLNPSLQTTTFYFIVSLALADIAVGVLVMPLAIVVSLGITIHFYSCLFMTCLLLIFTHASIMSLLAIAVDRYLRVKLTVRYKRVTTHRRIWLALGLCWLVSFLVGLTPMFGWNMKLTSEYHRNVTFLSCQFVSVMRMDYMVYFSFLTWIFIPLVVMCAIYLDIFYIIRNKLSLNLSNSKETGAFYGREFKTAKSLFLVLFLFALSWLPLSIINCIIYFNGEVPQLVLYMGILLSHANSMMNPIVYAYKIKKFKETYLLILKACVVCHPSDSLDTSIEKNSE

[6] = molecular target: T4, Adenosine receptor A1 (Homo sapiens, UniProt P30542); test: Displacement of [3H]CCPA from recombinant human adenosine A1 receptor expressed in CHO cells; format: cell-based
T4 sequence (P30542 whole entry): T2 sequence (whole entry)

[7] = system: Brain; test: Antioxidant activity in rat brain homogenate assessed as inhibition of FeCl2/ascorbic acid-induced lipid peroxidation by measuring reduction in TBARS level at 1000 uM preincubated for 5 mins followed by FeCl2/ascorbic acid addition and measured after 30 mins relative to control; format: functional, tissue-based; design: scale not given: the % may be the effect or the level left
Outline: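 Rat brain homogenate in 0.9% saline, 10 mg tissue/ml, preincubated 5 min at 37 °C with compound or vehicle. Peroxidation started with 0.5 mM FeCl2 plus 2 mM ascorbic acid (added-solution concentrations). After 30 min, stopped with 0.2% BHT. Thiobarbituric acid reagent added, heated 15 min in boiling water, TBARS extracted into n-butanol and read at 532 nm. Carvedilol as reference.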

[8] = Antioxidant activity assessed as increase in total ferric ion reducing activity at 1000 uM using FeCl3.6H2O and TPTZ incubated for 10 mins under dark condition by FRAP assay relative to control; format: functional; design: scale not given: the % may be the effect or the level left
Outline: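 FRAP reagent made by mixing 10 parts 300 mM acetate buffer pH 3.6, 1 part 10 mM TPTZ in 40 mM HCl and 1 part 20 mM FeCl3·6H2O. Reagent mixed with compound solution, 10 min at room temperature in the dark. Ferrous-TPTZ complex read at 593 nm. Result is absorbance increase versus solvent sample. FeSO4·7H2O standard curve, 37.5–1200 μM.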

[9] = molecular target: T5, Adenosine receptor A3 (Homo sapiens, UniProt P0DMS8); test: Displacement of [3H]PSB11 from recombinant human adenosine A3 receptor expressed in CHO cells; format: cell-based
T5 sequence (P0DMS8 whole entry): T3 sequence (whole entry)

[10] = Solubility of the compound in MEM media at 10 to 100 uM; format: physicochemical
[11] = molecular target: T6, Amine oxidase [flavin-containing] B (Homo sapiens, UniProt P27338); test: Inhibition of recombinant human MAOB expressed in baculovirus infected BTI insect cells using p-tyramine as substrate preincubated for 30 mins followed by substrate addition and measured over 45 mins by horseradish peroxidase-Amplex Red-coupled fluorometric assay; outline: as §1
T6 sequence (P27338 whole entry): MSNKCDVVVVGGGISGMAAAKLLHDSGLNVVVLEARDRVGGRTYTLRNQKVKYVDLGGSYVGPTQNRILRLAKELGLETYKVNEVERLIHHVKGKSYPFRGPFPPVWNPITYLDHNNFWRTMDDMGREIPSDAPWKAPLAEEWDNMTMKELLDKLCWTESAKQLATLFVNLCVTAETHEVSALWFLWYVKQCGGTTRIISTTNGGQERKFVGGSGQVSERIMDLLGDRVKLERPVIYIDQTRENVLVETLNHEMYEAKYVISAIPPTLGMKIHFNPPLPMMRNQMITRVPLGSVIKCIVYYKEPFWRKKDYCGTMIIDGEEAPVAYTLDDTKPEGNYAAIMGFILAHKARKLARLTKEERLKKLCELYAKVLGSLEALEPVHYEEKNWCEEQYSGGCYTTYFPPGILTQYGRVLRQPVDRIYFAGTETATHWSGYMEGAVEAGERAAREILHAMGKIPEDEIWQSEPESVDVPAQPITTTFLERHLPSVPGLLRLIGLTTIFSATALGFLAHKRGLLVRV

## Cn1c(=O)c2c(nc3n2CCCCN3Cc2ccc(Cl)c(Cl)c2)n(C)c1=O
[1]
  inhibition (INH): 5%
[2]
  IC50: > 1000 nM
[3]
  inhibition: 21%
[4]
  Ki: > 1000 nM
[5]
  inhibition: 26%
[6]
  Ki: > 1000 nM
[7]
  Activity: 16.6%
[8]
  Activity: 0.59%
[9]
  Ki: > 1000 nM
[10]
  solubility: Insoluble
[11]
  IC50: 83 nM
